Laboratory results reported in PMC12429009 (The FASEB Journal, 2025).
“Also recorded” adds a separate entry of the source.

Columns and labels:
[1] = target: the molecule itself; experiment: native gel or EMSA
[2] = system: FAM‐labeled peptides (mode2 phosphopeptide); experiment: Peptide binding ability of 14‐3‐3ζ mutant proteins by fluorescence polarization; settings: FP; FAM‐labeled peptide 62.5 nM, protein 8 to 0.0625 μM, 25°C, 30 min
Procedure, shortened: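 Untagged 14‑3‑3ζ mutants (E. coli BL21 DE3; Ni‑NTA, SEC, TEV cleavage) in 50 mM Na‑HEPES pH 8.0, 150 mM NaCl, 10% glycerol. Protein titrated 8 to 0.0625 μM against constant 62.5 nM N‑terminal FAM‑labeled phosphopeptide. Incubated 30 min at 25°C in the dark before anisotropy reading; K_D fitted.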

[3] = Oligomeric status by native PAGE; format: physicochemical; settings: 15 μg protein, 10% native gel (legend: 12%), Coomassie blue
Procedure, shortened: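 Purified untagged 14‐3‐3ζ WT and mutant apoproteins (E. coli‐expressed, Ni‐NTA plus size exclusion, TEV‐cleaved), buffer‐exchanged into 50 mM Na‐HEPES pH 8.0, 150 mM NaCl, 10% glycerol, then run under nondenaturing conditions. Migration read as monomer or dimer.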

[4] = system: 14‐3‐3; settings: ref 16 (Ramteke et al.); cited from earlier work
[5] = system: 14‐3‐3ζ WT and mutant proteins; experiment: ATPase activity; format: biochemical, human; settings: 10 μM protein, 1 mM ATP, 37°C, 2 h; three independent experiments

| Molecule | stoichiometry N [1] | migration on native PAGE / oligomeric state [3] | further results |
| --- | --- | --- | --- |
| 14-3-3ζ E180A (natural protein, human, UniProt P63104 1-245, looked up) MDKNELVQKAKLAEQAERYDDMAACMKSVTEQGAELSNEERNLLSVAYKNVVGARRSSWRVVSSIEQKTEGAEKKQQMAREYREKIETELRDICNDVLSLLEKFLIPNASQAESKVFYLKMKGDYYRYLAEVAAGDDKKGIVDQSQQAYQEAFEISKKEMQPTHPIRLGLALNFSVFYYAILNSPEKACSLAKTAFDEAIAELDTLSEESYKDSTLIMQLLRDNLTLWTSDTQGDEAEAGEGGEN | 2 | – | – |
| R55A: 14‐3‐3ζ dimer interface mutant (protein, left off: His6, end not stated, cleaved) MDKNELVQKAKLAEQAERYDDMAACMKSVTEQGAELSNEERNLLSVAYKNVVGAARSSWRVVSSIEQKTEGAEKKQQMAREYREKIETELRDICNDVLSLLEKFLIPNASQAESKVFYLKMKGDYYRYLAEVAAGDDKKGIVDQSQQAYQEAFEISKKEMQPTHPIRLGLALNFSVFYYEILNSPEKACSLAKTAFDEAIAELDTLSEESYKDSTLIMQLLRDNLTLWTSDTQGDEAEAGEGGEN | – | migrated as dimers | peptide binding of 14‐3‐3ζ mutant protein (in words) [2]: bind all peptides with the same affinity as the WT; ATPase activity (earlier study) [4]: reduction in ATP binding and hydrolysis; also recorded: ATPase defective mutant; also recorded: decrease in the ATPase activity |
| E131AE180A: 14‐3‐3ζ double mutant (protein, UniProt P63104 1-245, looked up, variant E131A E180A) 14-3-3 protein zeta/delta: MDKNELVQKAKLAEQAERYDDMAACMKSVTEQGAELSNEERNLLSVAYKNVVGARRSSWRVVSSIEQKTEGAEKKQQMAREYREKIETELRDICNDVLSLLEKFLIPNASQAESKVFYLKMKGDYYRYLAAVAAGDDKKGIVDQSQQAYQEAFEISKKEMQPTHPIRLGLALNFSVFYYAILNSPEKACSLAKTAFDEAIAELDTLSEESYKDSTLIMQLLRDNLTLWTSDTQGDEAEAGEGGEN | – | – | ATPase activity (in words, compared with WT) [5]: decreased dramatically |
| 14-3-3ζ D124A (natural protein, human, UniProt P63104 1-245, looked up) MDKNELVQKAKLAEQAERYDDMAACMKSVTEQGAELSNEERNLLSVAYKNVVGARRSSWRVVSSIEQKTEGAEKKQQMAREYREKIETELRDICNDVLSLLEKFLIPNASQAESKVFYLKMKGAYYRYLAEVAAGDDKKGIVDQSQQAYQEAFEISKKEMQPTHPIRLGLALNFSVFYYEILNSPEKACSLAKTAFDEAIAELDTLSEESYKDSTLIMQLLRDNLTLWTSDTQGDEAEAGEGGEN | 2 | – | – |
| 14-3-3ζ E131AN173V (natural protein, human, UniProt P63104 1-245, looked up) MDKNELVQKAKLAEQAERYDDMAACMKSVTEQGAELSNEERNLLSVAYKNVVGARRSSWRVVSSIEQKTEGAEKKQQMAREYREKIETELRDICNDVLSLLEKFLIPNASQAESKVFYLKMKGDYYRYLAAVAAGDDKKGIVDQSQQAYQEAFEISKKEMQPTHPIRLGLALVFSVFYYEILNSPEKACSLAKTAFDEAIAELDTLSEESYKDSTLIMQLLRDNLTLWTSDTQGDEAEAGEGGEN | 2 | – | – |
| F117AN173V (protein, left off: His6, end not stated, cleaved) MDKNELVQKAKLAEQAERYDDMAACMKSVTEQGAELSNEERNLLSVAYKNVVGARRSSWRVVSSIEQKTEGAEKKQQMAREYREKIETELRDICNDVLSLLEKFLIPNASQAESKVAYLKMKGDYYRYLAEVAAGDDKKGIVDQSQQAYQEAFEISKKEMQPTHPIRLGLALVFSVFYYEILNSPEKACSLAKTAFDEAIAELDTLSEESYKDSTLIMQLLRDNLTLWTSDTQGDEAEAGEGGEN | – | migrated as dimers | – |
| 14-3-3ζ N173V (natural protein, human, UniProt P63104 1-245, looked up) MDKNELVQKAKLAEQAERYDDMAACMKSVTEQGAELSNEERNLLSVAYKNVVGARRSSWRVVSSIEQKTEGAEKKQQMAREYREKIETELRDICNDVLSLLEKFLIPNASQAESKVFYLKMKGDYYRYLAEVAAGDDKKGIVDQSQQAYQEAFEISKKEMQPTHPIRLGLALVFSVFYYEILNSPEKACSLAKTAFDEAIAELDTLSEESYKDSTLIMQLLRDNLTLWTSDTQGDEAEAGEGGEN | 2 | – | – |
| 14-3-3ζ E180AN173V (natural protein, human, UniProt P63104 1-245, looked up) MDKNELVQKAKLAEQAERYDDMAACMKSVTEQGAELSNEERNLLSVAYKNVVGARRSSWRVVSSIEQKTEGAEKKQQMAREYREKIETELRDICNDVLSLLEKFLIPNASQAESKVFYLKMKGDYYRYLAEVAAGDDKKGIVDQSQQAYQEAFEISKKEMQPTHPIRLGLALVFSVFYYAILNSPEKACSLAKTAFDEAIAELDTLSEESYKDSTLIMQLLRDNLTLWTSDTQGDEAEAGEGGEN | 2 | – | – |
| 14-3-3ζ F117AN173V (natural protein, human, UniProt P63104 1-245, looked up) MDKNELVQKAKLAEQAERYDDMAACMKSVTEQGAELSNEERNLLSVAYKNVVGARRSSWRVVSSIEQKTEGAEKKQQMAREYREKIETELRDICNDVLSLLEKFLIPNASQAESKVAYLKMKGDYYRYLAEVAAGDDKKGIVDQSQQAYQEAFEISKKEMQPTHPIRLGLALVFSVFYYEILNSPEKACSLAKTAFDEAIAELDTLSEESYKDSTLIMQLLRDNLTLWTSDTQGDEAEAGEGGEN | 2 | – | – |
| E131AN173V: 14‐3‐3ζ double mutant (protein, left off: His6, end not stated, cleaved) MDKNELVQKAKLAEQAERYDDMAACMKSVTEQGAELSNEERNLLSVAYKNVVGARRSSWRVVSSIEQKTEGAEKKQQMAREYREKIETELRDICNDVLSLLEKFLIPNASQAESKVFYLKMKGDYYRYLAAVAAGDDKKGIVDQSQQAYQEAFEISKKEMQPTHPIRLGLALVFSVFYYEILNSPEKACSLAKTAFDEAIAELDTLSEESYKDSTLIMQLLRDNLTLWTSDTQGDEAEAGEGGEN | – | migrated as dimers | – |
| Y82AN173V: 14‐3‐3ζ double mutant, monomer (protein, left off: His6, end not stated, cleaved) MDKNELVQKAKLAEQAERYDDMAACMKSVTEQGAELSNEERNLLSVAYKNVVGARRSSWRVVSSIEQKTEGAEKKQQMAREAREKIETELRDICNDVLSLLEKFLIPNASQAESKVFYLKMKGDYYRYLAEVAAGDDKKGIVDQSQQAYQEAFEISKKEMQPTHPIRLGLALVFSVFYYEILNSPEKACSLAKTAFDEAIAELDTLSEESYKDSTLIMQLLRDNLTLWTSDTQGDEAEAGEGGEN | – | could be monomeric in nature | ATPase activity (in words, compared with WT) [5]: some ATPase activity (less than the WT); ATPase activity as percentage of the N173V mutant [5]: 20%; reduction in ATPase activity compared with N173V [5]: 80% |
| E131A (protein, left off: His6, end not stated, cleaved) MDKNELVQKAKLAEQAERYDDMAACMKSVTEQGAELSNEERNLLSVAYKNVVGARRSSWRVVSSIEQKTEGAEKKQQMAREYREKIETELRDICNDVLSLLEKFLIPNASQAESKVFYLKMKGDYYRYLAAVAAGDDKKGIVDQSQQAYQEAFEISKKEMQPTHPIRLGLALNFSVFYYEILNSPEKACSLAKTAFDEAIAELDTLSEESYKDSTLIMQLLRDNLTLWTSDTQGDEAEAGEGGEN | – | migrated as dimers | ATPase activity (in words, compared with WT) [5]: made no difference to the ATPase activity |
| E180A: 14‐3‐3ζ amphipathic pocket mutant (protein, left off: His6, end not stated, cleaved) MDKNELVQKAKLAEQAERYDDMAACMKSVTEQGAELSNEERNLLSVAYKNVVGARRSSWRVVSSIEQKTEGAEKKQQMAREYREKIETELRDICNDVLSLLEKFLIPNASQAESKVFYLKMKGDYYRYLAEVAAGDDKKGIVDQSQQAYQEAFEISKKEMQPTHPIRLGLALNFSVFYYAILNSPEKACSLAKTAFDEAIAELDTLSEESYKDSTLIMQLLRDNLTLWTSDTQGDEAEAGEGGEN | – | migrated as dimers | ATPase activity (in words, compared with WT) [5]: made no difference to the ATPase activity |
| 14-3-3ζ E131A (natural protein, human, UniProt P63104 1-245, looked up) MDKNELVQKAKLAEQAERYDDMAACMKSVTEQGAELSNEERNLLSVAYKNVVGARRSSWRVVSSIEQKTEGAEKKQQMAREYREKIETELRDICNDVLSLLEKFLIPNASQAESKVFYLKMKGDYYRYLAAVAAGDDKKGIVDQSQQAYQEAFEISKKEMQPTHPIRLGLALNFSVFYYEILNSPEKACSLAKTAFDEAIAELDTLSEESYKDSTLIMQLLRDNLTLWTSDTQGDEAEAGEGGEN | 2 | – | – |
| 14-3-3ζ R55A (natural protein, human, UniProt P63104 1-245, looked up) MDKNELVQKAKLAEQAERYDDMAACMKSVTEQGAELSNEERNLLSVAYKNVVGAARSSWRVVSSIEQKTEGAEKKQQMAREYREKIETELRDICNDVLSLLEKFLIPNASQAESKVFYLKMKGDYYRYLAEVAAGDDKKGIVDQSQQAYQEAFEISKKEMQPTHPIRLGLALNFSVFYYEILNSPEKACSLAKTAFDEAIAELDTLSEESYKDSTLIMQLLRDNLTLWTSDTQGDEAEAGEGGEN | 2 | – | – |
